Laboratory results taken from ChEMBL document CHEMBL3352365, “Formononetin attenuates osteoclastogenesis via suppressing the RANKL-induced activation of NF-κB, c-Fos, and nuclear factor of activated T-cells cytoplasmic 1 signaling pathway” (J Nat Prod, 2014).
Activity calls are given as the source filed them. The calls are words filed in the database; no cut-off is given here.

What was measured:
[1] = Inhibition of RANKL protein expression in ICR mouse BMMC co-cultured with primary osteoblasts at 1 to 10 uM incubated for 48 hrs by ELISA method relative to untreated control; type: functional
In short: (§1)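 Coculture of BMMs (3 × 10^5 cells/well) with calvarial osteoblasts from 1-day-old mice (2.5 × 10^4 cells/well). Cells prestimulated with RANKL 100 ng/mL for 1 h, then treated for 48 h with M-CSF 30 ng/mL present. RANKL measured in cell lysate and OPG in culture medium, both by ELISA. Mean ± SEM of two independent experiments; Student's t test.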

BMMC [2] = experiment: (§2) Inhibition of RANKL/M-CSF-stimulated MCP1 protein expression in ICR mouse BMMC at 1 to 10 uM incubated for 48 hrs by ELISA method relative to untreated control; type: functional
In short: (§3)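 BMMs (3 × 10^5 cells/well) prestimulated with RANKL 100 ng/mL for 1 h, then treated (1, 5, 10 μM) with M-CSF 30 ng/mL. Cytokines and chemokines in culture medium measured by ELISA. Methods give 7 days of treatment; legend gives 48 h. Mean ± SEM of two independent experiments; Student's t test.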

[3] = as §2; type: functional; in short: as §3
BMMC [4] = experiment: (§4) Inhibition of RANKL/M-CSF-stimulated IL-1beta protein expression in ICR mouse BMMC at 1 to 10 uM incubated for 48 hrs by ELISA method relative to untreated control; type: functional; in short: as §3
[5] = as §4; type: functional; in short: as §3
[6] = molecular target: T1, Tumor necrosis factor ligand superfamily member 11 (Mus musculus) (UniProt O35235); experiment: Inhibition of RANKL-induced c-FOS mRNA expression in ICR mouse BMMC at 5 uM incubated for 12 hrs by qRT-PCR method; type: functional
T1 sequence (whole entry): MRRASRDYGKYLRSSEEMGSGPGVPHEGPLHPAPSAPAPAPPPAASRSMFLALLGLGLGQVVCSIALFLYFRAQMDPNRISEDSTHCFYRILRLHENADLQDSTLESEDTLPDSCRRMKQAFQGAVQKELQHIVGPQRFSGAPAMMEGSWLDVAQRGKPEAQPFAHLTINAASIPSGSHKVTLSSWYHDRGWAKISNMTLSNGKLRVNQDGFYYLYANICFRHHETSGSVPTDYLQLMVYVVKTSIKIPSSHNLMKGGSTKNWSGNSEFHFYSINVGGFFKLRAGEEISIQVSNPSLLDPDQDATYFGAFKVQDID
In short: (§5)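 BMMs stimulated with RANKL (100 ng/mL) for 12 h, then treated at the indicated times and concentrations. c-Fos and NFATc1 mRNA quantified by real-time PCR.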

[7] = molecular target: MAP kinase p38 (Mus musculus) (UniProt P47811+O08911+Q9WUI1+Q9Z1B7); experiment: Inhibition of RANKL-stimulated p38 phosphorylation in ICR mouse BMMC at 1 to 10 uM incubated for 12 hrs by Western blotting method; type: protein assay
In short: (§6)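 BMMs stimulated with RANKL (100 ng/mL) for 1 h, then treated for 12 h. Whole-cell lysates run on 10% SDS-PAGE and probed (1:1000) for phospho- and total AKT, ERK, JNK and p38, with ECL detection. Blots representative of at least two experiments.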

BMMC [8] = experiment: (§7) Inhibition of RANKL/M-CSF-stimulated TNFalpha protein expression in ICR mouse BMMC at 1 to 10 uM incubated for 48 hrs by ELISA method relative to untreated control; type: functional; in short: as §3
[9] = as §7; type: functional; in short: as §3
[10] = Toxicity against ICR mouse BMMC assessed as reduction in cell viability up to 100 uM after 72 hrs by WST8 assay
In short: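 BMMs cultured with RANKL (100 ng/mL) and test compound at 0, 1, 5, 10 and 100 μM for 72 h. Viability read by WST-8 (CCK-8) assay.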

[11] = molecular target: T1, Tumor necrosis factor ligand superfamily member 11 (Mus musculus); experiment: Inhibition of RANKL-stimulated JNK phosphorylation in ICR mouse BMMC at 1 to 10 uM incubated for 12 hrs by Western blotting method; in short: as §6
BMMC [12] = experiment: Inhibition of RANKL/M-CSF-stimulated osteoclastogenesis in ICR mouse BMMC assessed as reduction in TRAP positive multinucleated cells at 1 to 10 uM incubated for 7 days by light microscopy; type: functional
In short: (§8)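 BMMs from 6-week-old ICR mouse femurs/tibiae (M-CSF expanded; 5 × 10^5 cells/well) stimulated with RANKL 100 ng/mL for 1 h, then treated (1, 5, 10 μM) with M-CSF 30 ng/mL for 7 days. Fixed and TRAP-stained; TRAP+ cells with ≥3 nuclei counted by light microscopy. Mean ± SEM, two experiments.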

[13] = molecular target: T1, Tumor necrosis factor ligand superfamily member 11 (Mus musculus); experiment: Inhibition of RANKL-induced NFATc1 mRNA expression in ICR mouse BMMC at 5 uM incubated for 12 hrs by qRT-PCR method; type: functional; in short: as §5
[14] = molecular target: T2, Nuclear factor NF-kappa-B complex (Homo sapiens) (UniProt Q00653+P19838+Q04206); experiment: Inhibition of RANKL-stimulated NFkappaB (unknown origin) expressed in ICR mouse BMMC assessed as reduction in transcriptional activity at 1 to 10 uM incubated for 12 hrs by SEAP based reporter gene assay
In short: (§9)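 BMMs (5 × 10^5 cells/well) stimulated with RANKL 100 ng/mL for 1 h, then transfected (Lipofectamine 2000) with 300 ng pNF-κB-SEAP-NPT (four NF-κB sites) or control SEAP-NPT. After 24 h, treated (0, 1, 5, 10 μM) for 12 h at 37 °C with M-CSF and RANKL. Supernatant SEAP fluorescence read at ex 360/em 449 nm, given as % of control. Two experiments.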

BMMC [15] = experiment: (§10) Inhibition of RANKL/M-CSF-stimulated RANTES protein expression in ICR mouse BMMC at 1 to 10 uM incubated for 48 hrs by ELISA method relative to untreated control; type: functional; in short: as §3
[16] = as §10; type: functional; in short: as §3
[17] = molecular target: T1, Tumor necrosis factor ligand superfamily member 11 (Mus musculus); experiment: Inhibition of RANKL-induced c-FOS protein expression in ICR mouse BMMC at 1 to 10 uM incubated for 12 hrs by Western blotting method; type: functional
In short: (§11)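 BMMs prestimulated with RANKL 100 ng/mL for 12 h, then treated at the indicated times and concentrations. Whole-cell lysates (20 μg/lane) run on 10% SDS-PAGE and blotted to nitrocellulose. Probed with anti-c-Fos and anti-NFATc1 (1:1000), β-actin as internal control, ECL detection.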

Osteoblast = experiment: Increase in OPG protein expression in RANKL-stimulated mouse primary osteoblasts co-cultured with ICR mouse BMMC at 1 to 10 uM incubated for 48 hrs by ELISA method relative to untreated control; type: functional; in short: as §1
[18] = molecular target: T1, Tumor necrosis factor ligand superfamily member 11 (Mus musculus); experiment: Inhibition of RANKL-stimulated IkappaBalpha degradation in ICR mouse BMMC at 1 to 10 uM incubated for 4 hrs by Western blotting method
BMMC [19] = experiment: (§12) Inhibition of RANKL/M-CSF-stimulated IL-6 protein expression in ICR mouse BMMC at 1 to 10 uM incubated for 48 hrs by ELISA method relative to untreated control; type: functional; in short: as §3
[20] = as §12; type: functional; in short: as §3
[21] = molecular target: T2, Nuclear factor NF-kappa-B complex (Homo sapiens); experiment: Inhibition of RANKL-stimulated NFkappaB (unknown origin) expressed in ICR mouse BMMC assessed as reduction in transcriptional activity at 1 to 10 uM incubated for 12 hrs by SEAP based reporter gene assay relative to untreated control; in short: as §9
[22] = Inhibition of RANKL/M-CSF-stimulated osteoclastogenesis in ICR mouse BMMC assessed as reduction in TRAP positive multinucleated cells at 1 to 10 uM incubated for 7 days by light microscopy relative to untreated control; type: functional; in short: as §8
[23] = molecular target: Transcription factor p65 (Mus musculus) (UniProt Q04207); experiment: Inhibition of RANKL-stimulated NFkappaB p65 phosphorylation in ICR mouse BMMC at 1 to 10 uM incubated for 4 hrs by Western blotting method
BMMC [24] = experiment: Inhibition of RANKL protein expression in ICR mouse BMMC co-cultured with primary osteoblasts at 1 to 10 uM incubated for 48 hrs by ELISA method; type: functional; in short: as §1
[25] = molecular target: T1, Tumor necrosis factor ligand superfamily member 11 (Mus musculus); experiment: Inhibition of RANKL-induced NFATc1 protein expression in ICR mouse BMMC at 1 to 10 uM incubated for 12 hrs by Western blotting method; type: functional; in short: as §11
[26] = molecular target: RAC-alpha serine/threonine-protein kinase (Mus musculus) (UniProt P31750); experiment: Inhibition of RANKL-stimulated AKT phosphorylation in ICR mouse BMMC at 1 to 10 uM incubated for 12 hrs by Western blotting method; in short: as §6
BMMC [27] = experiment: (§13) Inhibition of RANKL/M-CSF-stimulated MIP-1alpha protein expression in ICR mouse BMMC at 1 to 10 uM incubated for 48 hrs by ELISA method relative to untreated control; type: functional; in short: as §3
[28] = as §13; type: functional; in short: as §3
[29] = molecular target: T1, Tumor necrosis factor ligand superfamily member 11 (Mus musculus); experiment: Inhibition of RANKL-stimulated ERK phosphorylation in ICR mouse BMMC at 1 to 10 uM incubated for 12 hrs by Western blotting method; in short: as §6
[30] = molecular target: T1, Tumor necrosis factor ligand superfamily member 11 (Mus musculus); experiment: Inhibition of RANKL-stimulated JNK in ICR mouse BMMC assessed as reduction in c-Jun phosphorylation at 1 to 20 uM incubated for 12 hrs by Western blotting method
[31] = molecular target: T1, Tumor necrosis factor ligand superfamily member 11 (Mus musculus); experiment: Inhibition of RANKL-induced c-FOS protein expression in ICR mouse BMMC at 1 to 20 uM incubated for 12 hrs by Western blotting method; type: functional
[32] = molecular target: T1, Tumor necrosis factor ligand superfamily member 11 (Mus musculus); experiment: Inhibition of RANKL-induced NFATc1 protein expression in ICR mouse BMMC at 1 to 20 uM incubated for 12 hrs by Western blotting method; type: functional
BMMC [33] = experiment: Inhibition of RANKL/M-CSF-stimulated osteoclastogenesis in ICR mouse BMMC assessed as reduction in TRAP positive multinucleated cells at 1 to 20 uM incubated for 7 days by light microscopy; type: functional
In short: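 JNK inhibitor SP600125 used as reference. For blots, BMMs were incubated with RANKL 100 ng/mL for 12 h, then SP600125 for 4 h; lysates probed for phospho-c-Jun, c-Jun, c-Fos and NFATc1, with β-actin as control. For TRAP counts, BMMs were given RANKL 1 h, then SP600125 (1, 10, 20 μM) with M-CSF 30 ng/mL.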

T2 sequence (P19838 whole entry, looked up): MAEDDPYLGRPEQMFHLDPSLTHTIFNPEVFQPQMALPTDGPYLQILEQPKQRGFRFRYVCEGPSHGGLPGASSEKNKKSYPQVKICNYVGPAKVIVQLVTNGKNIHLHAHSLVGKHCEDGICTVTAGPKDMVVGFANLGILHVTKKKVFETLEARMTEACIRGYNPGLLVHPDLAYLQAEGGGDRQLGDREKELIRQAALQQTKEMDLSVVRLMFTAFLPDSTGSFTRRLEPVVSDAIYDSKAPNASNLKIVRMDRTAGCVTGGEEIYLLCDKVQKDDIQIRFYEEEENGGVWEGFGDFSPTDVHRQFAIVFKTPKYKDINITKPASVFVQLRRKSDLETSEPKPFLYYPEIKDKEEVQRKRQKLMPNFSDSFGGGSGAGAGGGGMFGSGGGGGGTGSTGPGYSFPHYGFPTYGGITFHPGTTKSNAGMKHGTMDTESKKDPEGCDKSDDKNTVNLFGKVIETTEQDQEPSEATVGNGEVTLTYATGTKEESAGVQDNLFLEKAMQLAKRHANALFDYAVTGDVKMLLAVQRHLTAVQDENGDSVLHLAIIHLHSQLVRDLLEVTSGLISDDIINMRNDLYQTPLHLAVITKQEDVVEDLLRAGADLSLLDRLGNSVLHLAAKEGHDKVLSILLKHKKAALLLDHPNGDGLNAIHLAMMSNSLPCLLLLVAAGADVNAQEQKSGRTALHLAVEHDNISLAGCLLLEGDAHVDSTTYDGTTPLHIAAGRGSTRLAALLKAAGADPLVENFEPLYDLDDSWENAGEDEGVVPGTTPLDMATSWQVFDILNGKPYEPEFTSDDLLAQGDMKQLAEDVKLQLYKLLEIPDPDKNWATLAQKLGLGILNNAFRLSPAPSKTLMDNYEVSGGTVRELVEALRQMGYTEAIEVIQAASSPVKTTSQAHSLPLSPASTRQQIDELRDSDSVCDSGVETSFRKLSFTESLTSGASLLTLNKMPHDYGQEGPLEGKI
T2 sequence (Q00653 whole entry, looked up): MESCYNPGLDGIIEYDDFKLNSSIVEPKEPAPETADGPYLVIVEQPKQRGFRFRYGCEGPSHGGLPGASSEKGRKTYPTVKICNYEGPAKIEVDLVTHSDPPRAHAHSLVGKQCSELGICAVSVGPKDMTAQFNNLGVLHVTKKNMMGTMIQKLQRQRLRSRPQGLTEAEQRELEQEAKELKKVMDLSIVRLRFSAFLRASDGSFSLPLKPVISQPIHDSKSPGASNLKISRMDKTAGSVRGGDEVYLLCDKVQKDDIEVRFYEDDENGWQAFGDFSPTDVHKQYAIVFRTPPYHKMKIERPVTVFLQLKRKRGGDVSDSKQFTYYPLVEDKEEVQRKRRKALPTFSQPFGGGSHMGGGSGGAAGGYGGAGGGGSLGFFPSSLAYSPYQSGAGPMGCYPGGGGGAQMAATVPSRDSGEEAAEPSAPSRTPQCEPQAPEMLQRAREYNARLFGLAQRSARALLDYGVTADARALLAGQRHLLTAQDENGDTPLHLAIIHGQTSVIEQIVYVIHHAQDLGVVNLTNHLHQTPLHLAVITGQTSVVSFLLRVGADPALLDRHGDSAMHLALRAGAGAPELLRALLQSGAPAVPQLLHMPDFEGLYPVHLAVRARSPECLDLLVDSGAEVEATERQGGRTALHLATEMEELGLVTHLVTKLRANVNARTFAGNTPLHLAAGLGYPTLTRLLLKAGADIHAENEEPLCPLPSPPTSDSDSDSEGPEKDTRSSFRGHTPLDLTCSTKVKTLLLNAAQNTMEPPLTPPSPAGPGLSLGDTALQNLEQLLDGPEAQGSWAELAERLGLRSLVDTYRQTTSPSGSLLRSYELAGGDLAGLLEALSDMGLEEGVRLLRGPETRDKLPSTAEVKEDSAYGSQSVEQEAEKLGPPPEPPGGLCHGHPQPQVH
T2 sequence (Q04206 whole entry, looked up): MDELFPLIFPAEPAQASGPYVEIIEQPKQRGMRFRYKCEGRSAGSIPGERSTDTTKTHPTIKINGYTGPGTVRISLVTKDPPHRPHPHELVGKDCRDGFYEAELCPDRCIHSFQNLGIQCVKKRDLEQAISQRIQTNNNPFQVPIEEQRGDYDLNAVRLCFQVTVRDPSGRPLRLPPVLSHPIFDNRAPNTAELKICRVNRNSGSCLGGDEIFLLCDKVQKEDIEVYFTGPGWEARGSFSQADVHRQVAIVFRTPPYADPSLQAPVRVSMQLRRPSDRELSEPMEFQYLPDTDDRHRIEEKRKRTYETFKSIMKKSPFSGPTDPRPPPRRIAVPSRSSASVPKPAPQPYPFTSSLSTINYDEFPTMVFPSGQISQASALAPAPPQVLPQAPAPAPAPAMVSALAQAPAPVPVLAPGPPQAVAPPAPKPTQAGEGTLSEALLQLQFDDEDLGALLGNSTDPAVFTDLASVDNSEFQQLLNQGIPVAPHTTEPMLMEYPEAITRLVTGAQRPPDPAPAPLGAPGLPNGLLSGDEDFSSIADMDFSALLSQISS
Sequence of Transcription factor p65 (Mus musculus) (Q04207 whole entry): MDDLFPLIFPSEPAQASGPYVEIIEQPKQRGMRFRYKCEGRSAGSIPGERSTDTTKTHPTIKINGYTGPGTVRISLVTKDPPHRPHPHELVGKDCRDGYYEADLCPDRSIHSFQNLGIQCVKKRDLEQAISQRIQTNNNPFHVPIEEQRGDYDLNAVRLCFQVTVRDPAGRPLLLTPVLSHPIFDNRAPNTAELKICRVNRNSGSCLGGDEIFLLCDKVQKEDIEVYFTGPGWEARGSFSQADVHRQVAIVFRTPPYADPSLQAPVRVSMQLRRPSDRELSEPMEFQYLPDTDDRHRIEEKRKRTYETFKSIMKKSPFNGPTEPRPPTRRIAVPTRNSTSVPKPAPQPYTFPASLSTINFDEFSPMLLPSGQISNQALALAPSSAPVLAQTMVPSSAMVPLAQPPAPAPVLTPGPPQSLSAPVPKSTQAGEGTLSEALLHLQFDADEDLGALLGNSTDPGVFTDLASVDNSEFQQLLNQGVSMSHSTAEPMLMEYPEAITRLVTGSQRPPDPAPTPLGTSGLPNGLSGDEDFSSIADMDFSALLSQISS
Sequence of RAC-alpha serine/threonine-protein kinase (Mus musculus) (P31750 whole entry): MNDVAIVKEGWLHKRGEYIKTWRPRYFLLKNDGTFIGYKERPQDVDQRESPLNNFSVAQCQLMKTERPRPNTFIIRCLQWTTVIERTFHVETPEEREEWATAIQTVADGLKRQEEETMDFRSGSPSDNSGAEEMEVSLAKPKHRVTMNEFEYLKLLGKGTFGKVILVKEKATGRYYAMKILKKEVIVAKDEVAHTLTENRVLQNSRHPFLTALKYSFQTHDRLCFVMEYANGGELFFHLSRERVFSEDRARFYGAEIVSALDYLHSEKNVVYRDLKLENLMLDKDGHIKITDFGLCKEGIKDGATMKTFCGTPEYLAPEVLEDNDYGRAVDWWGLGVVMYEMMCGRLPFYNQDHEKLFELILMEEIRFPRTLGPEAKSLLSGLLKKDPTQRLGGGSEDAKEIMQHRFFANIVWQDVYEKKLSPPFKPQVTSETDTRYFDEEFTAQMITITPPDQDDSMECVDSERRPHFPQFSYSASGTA

## COc1ccc(-c2coc3cc(O)ccc3c2=O)cc1 [FORMONONETIN]
[1]
  fold change (FC): 1.5
BMMC [2]
  inhibition: Dose-dependent effect
[3]
  inhibition (INH): 27.4%
BMMC [4]
  inhibition: Dose-dependent effect
[5]
  inhibition (INH): 25.1%
[6]
  inhibition: Active
[7]
  inhibition: Dose-dependent effect
BMMC [8]
  inhibition: Dose-dependent effect
[9]
  inhibition (INH): 27.1%
[10]
  Activity: Non-toxic
[11]
  inhibition: Dose-dependent effect
BMMC [12]
  inhibition: Dose-dependent effect
[13]
  inhibition: Active
[14]
  inhibition: Dose-dependent effect
BMMC [15]
  inhibition: Dose-dependent effect
[16]
  inhibition (INH): 7.1%
[17]
  inhibition: Dose-dependent effect
Osteoblast
  fold change (FC): 1.2
[18]
  inhibition: Active
BMMC [19]
  inhibition: Dose-dependent effect
[20]
  inhibition (INH): 9.2%
[21]
  fold change (FC): 1.3
[22]
  fold change (FC): 1.3
[23]
  inhibition: Active
BMMC [24]
  inhibition: Dose-dependent effect
[25]
  inhibition: Dose-dependent effect
[26]
  inhibition: Dose-dependent effect
BMMC [27]
  inhibition: Dose-dependent effect
[28]
  inhibition (INH): 23.1%
[29]
  inhibition: Dose-dependent effect

## Oc1c2ccccc2c2c3c(cccc13)N=N2
[30]
  inhibition: Active
[31]
  inhibition: Active
[32]
  inhibition: Active
BMMC [33]
  inhibition: Active
